Experimental findings from ChEMBL document CHEMBL3232813, “The identification, analysis and structure-based development of novel inhibitors of 6-hydroxymethyl-7,8-dihydropterin pyrophosphokinase” (Bioorg Med Chem, 2014) are described below.

The structures appear in SMILES notation. The source made the active and inactive calls. The rule behind the calls is not given here.

Test [1] has as its target T1, 2-amino-4-hydroxy-6-hydroxymethyldihydropteridine pyrophosphokinase (Escherichia coli (strain K12)) (UniProt P26281).
T1 sequence (whole entry): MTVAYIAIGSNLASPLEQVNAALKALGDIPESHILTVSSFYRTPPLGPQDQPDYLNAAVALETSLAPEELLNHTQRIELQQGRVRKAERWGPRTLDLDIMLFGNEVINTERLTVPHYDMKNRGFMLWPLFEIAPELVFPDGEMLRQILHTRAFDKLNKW
Description: Inhibition of GST-tagged Escherichia coli HPPK expressed in Escherichia coli using 6-hydroxymethyl-7,8-dihydropterin hydrochloride as substrate at 250 uM after 20 mins by luminescence assay. The gist of the method:
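GST tag cleaved from E. coli HPPK; 5 ng enzyme used. Reaction contained 0.75 µM dihydropterin substrate, 0.75 µM ATP, 100 mM Tris-HCl pH 8.5, 10 mM MgCl2, 10 mM BME, 0.01% Tween 20, 0.01% BSA and 5% DMSO. Compound present at 250 µM. Ran 20 min at 23 °C. Unconsumed ATP read by Kinase-Glo luminescence and reported as % inhibition.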

Test [2] concerns the target T2, 2-amino-4-hydroxy-6-hydroxymethyldihydropteridine pyrophosphokinase (Escherichia coli (strain K12), UniProt P26281).
T2 sequence (P26281 whole entry): T1 sequence (whole entry)
Description: Binding affinity to GST-tagged Escherichia coli HPPK expressed in Escherichia coli by SPR assay based alternative equilibrium affinity method in presence of AMP-CPP. Put shortly:
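E. coli HPPK expressed as a GST fusion, with the tag removed by thrombin. Minimally biotinylated and captured on a neutravidin chip. SPR run at 20 °C in 20 mM Tris pH 8.5, 100 mM NaCl, 10 mM MgCl2, 1 mM TCEP, 10% glycerol, 5% DMSO, with 2 µM AMPCPP. Compounds injected as a 3-fold series from 100 µM at 80 µL/min. Data double-referenced and fitted to a 1:1 model.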
For orientation: Surface plasmon resonance follows binding to a sensor surface in real time, without labels.

Test [3] addresses T1, 2-amino-4-hydroxy-6-hydroxymethyldihydropteridine pyrophosphokinase (Escherichia coli (strain K12)). Description: Binding affinity to GST-tagged Escherichia coli HPPK expressed in Escherichia coli by SPR assay in absence of AMP-CPP. Put shortly: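 Thrombin-cleaved EcHPPK (GST removed), minimally biotinylated and captured (~3000–3700 RU) on a neutravidin chip. SPR at 20 °C, no AMPCPP, in 20 mM Tris pH 8.5, 100 mM NaCl, 10 mM MgCl2, 1 mM TCEP, 0.005% Tween20, 10% glycerol, 5% DMSO. Compounds run as 3-fold dilution series. Data double-referenced, solvent-corrected, fitted to a 1:1 model for K_D.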

The target of test [4] is T2, 2-amino-4-hydroxy-6-hydroxymethyldihydropteridine pyrophosphokinase. Put plainly: Inhibition of GST-tagged Escherichia coli HPPK expressed in Escherichia coli using 6-hydroxymethyl-7,8-dihydropterin hydrochloride as substrate after 20 mins by luminescence assay. The gist of the method: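 GST tag cleaved from E. coli HPPK; 5 ng enzyme used. Reaction contained 0.75 µM dihydropterin substrate, 0.75 µM ATP, 100 mM Tris-HCl pH 8.5, 10 mM MgCl2, 10 mM BME, 0.01% Tween 20, 0.01% BSA and 5% DMSO. Ran 20 min at 23 °C. Remaining ATP read by Kinase-Glo luminescence.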

The target in test [5] is T1, 2-amino-4-hydroxy-6-hydroxymethyldihydropteridine pyrophosphokinase (Escherichia coli (strain K12)). Description: Binding affinity to GST-tagged Escherichia coli HPPK expressed in Escherichia coli by ITC method.

For orientation: inhibition means how much of the control response was suppressed. Read a low inhibition as a response near the control. The Kd is the constant that tells how readily two partners part at equilibrium. What is called IC50 is the midpoint of a concentration-inhibition curve. Higher therefore signals weaker potency.

`Nc1nc2[nH]cnc2c(=S)[nH]1`: the inhibition in test [1] was 51%.

Take `N#Cc1ccc(CSc2nc3nc(N)[nH]c(=O)c3[nH]2)cc1`: in test [2], the equilibrium dissociation constant (Kd) is 29 µM. In test [1], this compound registered an inhibition of 53%. Also, the outcome in test [3] was inactive. The IC50 in test [4] was 254 µM.

Turning to `N#Cc1ccc(C(=O)CSc2nc3nc(N)[nH]c(=O)c3[nH]2)cc1`, the equilibrium dissociation constant (Kd) in test [2] stood at 39 µM. In addition, in test [1], the inhibition turned out to be 68%. Besides, in test [4], the midpoint of inhibition, the IC50, lay at 88 µM.

In the case of `Cc1nc2c(=O)[nH]c(N)nc2[nH]1`, the dissociation constant (Kd) in test [2] is 18 µM.

As for `Nc1nc2[nH]c(S)nc2c(=O)[nH]1`, the dissociation constant Kd in test [2] was over 100 µM. The inhibition in test [1] is 18%.

As for `Cc1ccc(C(=O)CSc2nc3nc(N)[nH]c(=O)c3[nH]2)cc1`, in test [2], the Kd amounted to 6.7 µM. This compound also displayed an inhibition in test [1] of 80%. The same compound returned an IC50 in test [4] of 64 µM.

On to `Nc1nc2nc(SCC(=O)c3ccccc3)[nH]c2c(=O)[nH]1`, for which, in test [2], the Kd was 9.7 µM. The inhibition in test [1] was 75%. Also, the result in test [3] was inactive. In test [4], this compound yielded a concentration for half-maximal inhibition (IC50) of 139 µM.

In the case of `Nc1nc(O)c2nc(SCC(=O)N3CCOCC3)[nH]c2n1`, the inhibition in test [1] is 6%.

For the compound `Nc1nc2nc[nH]c2c(=O)[nH]1` [GUANINE], in test [2], the equilibrium dissociation constant (Kd) came out at 38 µM.

`Cc1ccc(C(=O)C(C)Sc2nc3nc(N)[nH]c(=O)c3[nH]2)cc1` (centres undefined) returned an inhibition in test [1] of 13%.

As for `COc1ccccc1C(=O)CSc1nc2nc(N)[nH]c(=O)c2[nH]1`, the inhibition in test [1] was determined as 12%.

Regarding `NC1N=C(O)c2nc(CO)cnc2N1` (centres undefined), the outcome in test [5] was Active.

Consider `COc1ccc(C(=O)CSc2nc3nc(N)[nH]c(=O)c3[nH]2)cc1`, for which, in test [2], the Kd worked out at 14.5 µM. The same compound showed an inhibition in test [1] of 74%. Further, in test [4], it took 44 µM to reach half-maximal inhibition (IC50).

The compound `Nc1nc2[nH]cnc2c(=O)[nH]1` gave an inhibition in test [1] of 48%.

Take `Nc1nc2nc(SC(=O)c3ccc(F)cc3)[nH]c2c(=O)[nH]1`: the inhibition in test [1] is 16%.

In the case of `Nc1nc(O)nc2nc[nH]c12` [ISOGUANINE], the equilibrium dissociation constant (Kd) in test [2] was 7.5 µM.

`Nc1nc2nc(SCCN3CCOCC3)[nH]c2c(=O)[nH]1` came in with an inhibition in test [1] of 7%.

On to `Cc1cccc(C(=O)CSc2nc3nc(N)[nH]c(=O)c3[nH]2)c1`, for which, in test [2], the equilibrium dissociation constant (Kd) was found to be 5.9 µM. The same compound had an inhibition in test [1] of 77%. In test [4], this compound yielded an IC50 of 51 µM.

`CC(Sc1nc2nc(N)[nH]c(=O)c2[nH]1)C(=O)c1ccccc1` (centres undefined) had an inhibition in test [1] of 10%.

Consider `Nc1nc2nc(SCC(=O)c3ccc(F)cc3)[nH]c2c(=O)[nH]1`, for which the equilibrium dissociation constant (Kd) in test [2] is 11.2 µM. In test [1], this compound yielded an inhibition of 73%. Also, in test [4], 79 µM corresponded to half-maximal inhibition (IC50).

`Nc1nc2nc(SCC(=O)c3ccc(O)cc3)[nH]c2c(=O)[nH]1`: in test [2], the Kd worked out at 5.8 µM. Besides, in test [1], the inhibition was 77%. Moreover, in test [4], the half-maximal inhibitory concentration (IC50) amounted to 82 µM.

`Cc1ccccc1C(=O)CSc1nc2nc(N)[nH]c(=O)c2[nH]1`: the dissociation constant Kd in test [2] was determined as 18.9 µM. For the same compound, the inhibition in test [1] is 48%. Besides, in test [4], the 50% inhibitory concentration (IC50) came to 243 µM.

Compound `Nc1nc2nc(SCC(=O)c3ccc(OCCN4CCOCC4)cc3)[nH]c2c(=O)[nH]1` yielded an inhibition in test [1] of 5%.
